The source of these data is ChEMBL document CHEMBL4393672, “High affinity CXCR4 inhibitors generated by linking low affinity peptides” (Eur J Med Chem, 2019).

pIC50: −log10 of the molar value. The source made the active and inactive calls. No cut-off for these calls is given here.

In series [1] the target is T1, C-X-C chemokine receptor type 4 (Homo sapiens, UniProt P61073). The series is described as follows: Antagonist activity at CXCR4 receptor in human SupT1 cells assessed as inhibition of SDF-1alpha-induced calcium release at 1 uM preincubated for 2 to 3 mins followed by SDF-1alpha addition by Fluo-4AM dye based fluorescence assay relative to control. In kind it is functional, cell-based. In a few lines:
(§1)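 SupT1 cells loaded with Fluo-4AM (2 µM) plus probenecid (5 µM) for 30 min at 37°C in HBSS/20 mM HEPES, washed; 1×10⁶ cells/mL exposed to compound 2–3 min, then stimulated with 50 nM SDF-1α; fluorescence read at […]/510em.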

Series [2] concerns the target T1, C-X-C chemokine receptor type 4. The experiment in a line: Antagonist activity at CXCR4 receptor in human SupT1 cells assessed as inhibition of SDF-1alpha-induced calcium release preincubated for 2 to 3 mins followed by SDF-1alpha addition by Fluo-4AM dye based fluorescence assay. The format is functional, cell-based. A digest of the protocol:
as §1

Series [3] shares this target. The series is described as follows: Antagonist activity at CXCR4 (unknown origin) in CHO cells assessed as reduction in SDF-1alpha-induced Akt phosphorylation level at 50 uM incubated for 30 mins followed by SDF1-alpha addition measured after 5 mins by Western blot analysis. The format is cell-based. In a few lines:
(§2)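 CXCR4-expressing CHO cells grown in DMEM with 10% FBS, seeded at 10^6 cells/well for 24 h, then moved to serum-free medium. Cells were pretreated with 50 μM peptide for 30 min, then stimulated with 12.5 nM SDF-1α for 5 min. Lysates were adjusted to 3 mg/mL, run on 12% SDS-PAGE and immunoblotted for phospho-AKT/ERK with ECL detection. Bands were quantified by densitometry as % control.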
A general note: In western blotting, separated proteins are transferred to a membrane and probed.

For series [4] the target is unchanged. The series is described as follows: Competitive binding affinity to CXCR4 in human SupT1 cells incubated for 40 mins by 12G5 antibody based fluorescence analysis. In kind it is cell-based.
The subject of series [5] is C-X-C chemokine receptor type 4 (Homo sapiens), P61073 [E288Q]. The experiment in a line: Binding affinity to CXCR4 E288Q mutant (unknown origin) expresssed in CHO cells at 200 nM incubated for 30 mins by 12G5 antibody based fluorescence analysis. The format is cell-based. In a few lines:
(§3)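 Wild-type or mutant CXCR4 cells (5×10⁵/well) incubated with single 200 nM concentration in FACS buffer (0.5% BSA, 0.05% azide in PBS) plus 12G5 anti-CD184 antibody, 30 min on ice; washed, FITC anti-mouse IgG 30 min on ice; fluorescence 485ex/528em; duplicates, ≥3 independent experiments, normalized as percent of control.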

For series [6], the system named is C-X-C chemokine receptor type 4 (Homo sapiens), P61073 [Q200A]. The experiment in a line: Binding affinity to CXCR4 Q200A mutant (unknown origin) expresssed in CHO cells at 200 nM incubated for 30 mins by 12G5 antibody based fluorescence analysis. In kind it is cell-based. A digest of the protocol: (§4)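 Mutational mapping in CHO cells expressing wild-type or mutant CXCR4, 5×10^5 cells/well. Cells were incubated with a single 200 nM peptide concentration plus 12G5 anti-CD184 antibody in FACS buffer on ice for 30 min. FITC anti-mouse IgG was then added for 30 min on ice. Fluorescence was read at 485/528 nm and normalized to control, in duplicate across at least three experiments.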

In series [7] the test system is C-X-C chemokine receptor type 4 (Homo sapiens), P61073 [D262N]. The experiment in a line: Binding affinity to CXCR4 D262N mutant (unknown origin) expresssed in CHO cells at 200 nM incubated for 30 mins by 12G5 antibody based fluorescence analysis. The format is cell-based. In a few lines:
as §3

In series [8] the test system is C-X-C chemokine receptor type 4 (Homo sapiens), P61073 [W195A]. The experiment in a line: Competitive binding affinity to CXCR4 W195A mutant (unknown origin) expresssed in CHO cells at 200 nM incubated for 30 mins by 12G5 antibody based fluorescence analysis. The format is cell-based. In a few lines:
as §3

For series [9], the system named is C-X-C chemokine receptor type 4 (Homo sapiens), P61073 [V112A]. The series is described as follows: Competitive binding affinity to CXCR4 V112A mutant (unknown origin) expresssed in CHO cells at 200 nM incubated for 30 mins by 12G5 antibody based fluorescence analysis. In kind it is cell-based. In a few lines:
as §4

Series [10] concerns C-X-C chemokine receptor type 4 (Homo sapiens), P61073 [Y116A]. The experiment in a line: Competitive binding affinity at CXCR4 Y116A mutant (unknown origin) expressed in CHO cells at 200 nM incubated for 30 mins by 12G5 antibody based fluorescence analysis. The format is cell-based. A digest of the protocol:
as §3

The subject of series [11] is C-X-C chemokine receptor type 4 (Homo sapiens), P61073 [W94A]. The experiment in a line: Competitive binding affinity at CXCR4 W94A mutant (unknown origin) expressed in CHO cells at 200 nM incubated for 30 mins by 12G5 antibody based fluorescence analysis. In kind it is cell-based. A digest of the protocol:
as §3

The test system of series [12] is C-X-C chemokine receptor type 4 (Homo sapiens), P61073 [Y45A]. The experiment in a line: Competitive binding affinity to CXCR4 Y45A mutant (unknown origin) expressed in CHO cells at 200 nM incubated for 30 mins by 12G5 antibody based fluorescence analysis. The format is cell-based. In a few lines:
as §3

The subject of another series is PBMC. The experiment in a line: Cytotoxicity against HIV1 NL4-3 infected in human PBMC cells assessed as cell viability at 50 uM preincubated with cells for 2 hrs followed by viral infection for 2 hrs and measured after 5 days by CellTiter-Blue assay. The format is cell-based. Conditions: 120 h. A digest of the protocol:
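PBMCs were seeded at the anti-HIV assay densities and treated in parallel under the same X4 infection and compound exposure conditions. After 5 days at 37°C, viability was read by CellTiter-Blue fluorescence (560/590 nm). The top concentration tested was 50 μM.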
On the technique in general: Resazurin is reduced to fluorescent resorufin, in cell work by metabolically active cells.

For series [13], the system named is Human immunodeficiency virus 1. The experiment in a line: Antiviral activity against Human immunodeficiency virus 1 NL4-3 infected in human PBMC cells assessed as reduction in intracellular p24 level at 100 nM preincubated with cells 2 hrs followed by viral infection and measured after 24 hrs by ELISA. In kind it is functional. A digest of the protocol: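 PBMCs from healthy donors (2.5×10^6 cells/mL) were exposed to compound for 2 h, washed, and infected with HIV-1 NL4-3 at MOI 0.02 for 2 h at 37°C. Cells were washed, resuspended in complete medium and incubated 24 h. Cells were then lysed with protease inhibitor, and intracellular p24 was quantified by ELISA.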

Series [14] has as its target T1, C-X-C chemokine receptor type 4. The experiment in a line: Antagonist activity at CXCR4 (unknown origin) in CHO cells assessed as reduction in SDF-1alpha-induced ERK phosphorylation level at 50 uM incubated for 30 mins followed by SDF1-alpha addition measured after 5 mins by Western blot analysis. The format is cell-based. A digest of the protocol: as §2
Series [15] has the same target. The series is described as follows: Competitive binding affinity to CXCR4 receptor (unknown origin) expressed in CHO cells incubated for 40 mins by 12G5 antibody based fluorescence analysis. In kind it is cell-based.
Series [16] in a line: Stability of compound in water assessed as compound remaining at 1mM at 37 degC after 48 hrs by HPLC analysis relative to control. The format is physicochemical. Conditions: read-out: Stability.
Series [17] is described as follows: Stability of compound in 10% FBS assessed as compound remaining at 1mM after 1 hr by HPLC analysis relative to control. In kind it is ADME, cell-free, Bos taurus, Serum. Conditions: cattle, read-out: Stability. A digest of the protocol: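 Peptide dissolved at 1 mM in culture medium with 10% FBS, incubated at 37°C; samples taken over time and analysed by C18 HPLC, UV 220 nm; remaining peptide from peak intensity relative to original peak.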

Series [18] addresses T1, C-X-C chemokine receptor type 4. The series is described as follows: Antagonist activity at CXCR4 (unknown origin) expressed in CHO cells assessed as reduction in basal phosphorylated AKT expression at 50 uM incubated for 30 mins followed by measured after 5 mins by Western blot analysis. The format is cell-based.
Series [19] deals with C-X-C chemokine receptor type 4 (Homo sapiens), P61073 [R30A]. The series is described as follows: Binding affinity to CXCR4 R30A mutant (unknown origin) expresssed in CHO cells at 200 nM incubated for 30 mins by 12G5 antibody based fluorescence analysis. In kind it is cell-based. A digest of the protocol: as §4
For series [20], the target named is T1, C-X-C chemokine receptor type 4. The experiment in a line: Inhibition of N-terminal flag-tagged CXCR4 (unknown origin) internalization expressed in CHO cells incubated for 45 mins and measured after 1 hr by FITC-labeled anti-flag antibody based fluorescence analysis.
Series [21] deals with Human immunodeficiency virus 1. The series is described as follows: Antiviral activity against Human immunodeficiency virus 1 NL4-3 infected in human PBMC cells assessed as inhibition of extracellular p24 level preincubated with cells for 2 hrs followed by viral infection for 2 hrs and measured after 5 days by ELISA. For orientation: An ELISA detects its analyte on a solid surface through an enzyme-linked reagent.

T1 sequence (P61073 whole entry): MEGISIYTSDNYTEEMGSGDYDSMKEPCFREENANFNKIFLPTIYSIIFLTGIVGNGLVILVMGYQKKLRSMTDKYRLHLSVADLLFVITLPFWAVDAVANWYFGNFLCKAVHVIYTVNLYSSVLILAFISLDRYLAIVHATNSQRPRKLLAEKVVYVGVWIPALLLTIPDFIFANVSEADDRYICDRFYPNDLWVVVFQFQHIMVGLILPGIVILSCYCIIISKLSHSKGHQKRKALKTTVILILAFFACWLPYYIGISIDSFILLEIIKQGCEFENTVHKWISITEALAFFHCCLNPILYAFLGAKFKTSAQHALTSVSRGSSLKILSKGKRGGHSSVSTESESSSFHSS
C-X-C chemokine receptor type 4 (Homo sapiens), P61073 [E288Q], sequence (P61073 whole entry E288Q): as the sequence (P61073 whole entry) above, with E288Q counted along it
C-X-C chemokine receptor type 4 (Homo sapiens), P61073 [Y116A], sequence (P61073 whole entry Y116A): as the sequence (P61073 whole entry) above, with Y116A counted along it
C-X-C chemokine receptor type 4 (Homo sapiens), P61073 [D262N], sequence (P61073 whole entry D262N): as the sequence (P61073 whole entry) above, with D262N counted along it
C-X-C chemokine receptor type 4 (Homo sapiens), P61073 [W94A], sequence (P61073 whole entry W94A): as the sequence (P61073 whole entry) above, with W94A counted along it
C-X-C chemokine receptor type 4 (Homo sapiens), P61073 [Y45A], sequence (P61073 whole entry Y45A): as the sequence (P61073 whole entry) above, with Y45A counted along it
C-X-C chemokine receptor type 4 (Homo sapiens), P61073 [R30A], sequence (P61073 whole entry R30A): as the sequence (P61073 whole entry) above, with R30A counted along it
C-X-C chemokine receptor type 4 (Homo sapiens), P61073 [V112A], sequence (P61073 whole entry V112A): as the sequence (P61073 whole entry) above, with V112A counted along it
C-X-C chemokine receptor type 4 (Homo sapiens), P61073 [W195A], sequence (P61073 whole entry W195A): as the sequence (P61073 whole entry) above, with W195A counted along it
C-X-C chemokine receptor type 4 (Homo sapiens), P61073 [Q200A], sequence (P61073 whole entry Q200A): as the sequence (P61073 whole entry) above, with Q200A counted along it

A word on the inhibition: it is the percentage by which the read-out fell short of the control. The term pIC50 denotes the negative decadic logarithm of the IC50, by convention in mol/L. Turning to `CC(C)C[C@@H](N)C(=O)NCC(=O)N[C@H](C)C(=O)N[C@H](CO)C(=O)N[C@H](Cc1c[nH]c2ccccc12)C(=O)N[C@H](Cc1cnc[nH]1)C(=O)N[C@H](CCCNC(=N)N)C(=O)N1CCC[C@@H]1C(=O)N[C@H](CC(=O)O)C(=O)N[C@H](CCCCN)C(=O)N[C@H](CCCCN)C(=O)N[C@H](CCCNC(=N)N)C(=O)NCCCCCC(=O)N[C@@H](CCCCN)C(=O)N[C@@H](CCCNC(=N)N)C(=O)N[C@@H](CCCCN)C(=O)N[C@H](C(=O)N[C@@H](CC(N)=O)C(=O)N[C@@H](CC(N)=O)C(=O)N[C@@H](CC(N)=O)C(=O)N1CCC[C@H]1C(=O)N[C@@H](CCCNC(=N)N)C(=O)N[C@H](C(=O)N[C@@H](CS)C(=O)O)[C@@H](C)O)[C@@H](C)O`, the inhibition is 100% in [1], “Dose-dependent effect” in series [2] and “Dose-dependent effect” in series [21]. In addition, the outcome in series [3], in [14], in series [18] and in [19] was Active. Moreover, the pIC50 was 7.85 in series [4], 7.80 in [15] and 7.03 in series [21]. Besides, the outcome in [5], in series [6], in [7], in [8], in series [9] and in series [10] was inactive. Besides, the outcome in series [11], in [12] and in series [20] was inactive. In the series on PBMC, the Activity entry was “Non-Toxic”. Besides, the inhibition at 0.1 µM in series [13] is 16%. For the same compound, the remaining at 48 h, 1000 µM in series [16] came to 87%. Moreover, the remaining at 1 h, 1000 µM in series [17] is 80%.
